Active and inactive are the calls of the source.
Columns and labels:
RXF 393 = assay: Cytotoxicity against human RXF393 cells by sulforhodamine B assay; assay type: functional
Method in brief: (§1)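 NCI Developmental Therapeutics Program 60-cell-line human tumor panel screen, run at NCI. A single-concentration pre-screen was followed by a five-concentration dose-response in 10-fold steps. GI50 is the concentration that reduces growth of treated cells to half that of untreated control cells. TGI is the concentration that completely halts growth.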

COLO 205 [1] = assay: Antitumor activity against human COLO205 cells xenografted in mouse assessed as tumor cell killing at 4.7 mg/kg, ip qd for 4 days by MTT assay; assay type: functional, organism-based; design: dose 4.7 mg/kg
Method in brief: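 Hollow-fiber assay in mice. Tumor lines were grown in RPMI-1640 with 10% FBS and 2 mM glutamine. Cells at 2 × 10^6 cells/ml were loaded into 1 mm PVDF fibers (500,000 Da cutoff), heat-sealed at 2 cm and held 24–48 h at 37 °C, 5% CO2 before implantation. Compound was given IP. Fibers were collected the day after the fourth treatment for MTT (OD 540 nm, group means). A ≥50% cut in percent net growth versus vehicle counted as positive.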

OVCAR-3 [2] = assay: Cytotoxicity against human OVCAR3 cells by sulforhodamine B assay; assay type: functional; method in brief: as §1
T47D [3] = assay: Cytotoxicity against human T47D cells assessed as cell growth at 8 uM by sulforhodamine B assay relative to control; assay type: functional; settings: read-out: Activity
KM12 = assay: Cytotoxicity against human KM12 cells assessed as cell growth at 8 uM by sulforhodamine B assay relative to control; assay type: functional; settings: read-out: Activity
OVCAR-3 [4] = assay: Cytotoxicity against human OVCAR3 cells assessed as cell growth at 800 nM by sulforhodamine B assay relative to control; assay type: functional; settings: read-out: Activity
IGROV-1 = assay: Cytotoxicity against human IGROV1 cells assessed as cell growth at 800 nM by sulforhodamine B assay relative to control; assay type: functional; settings: read-out: Activity
COLO 205 [5] = assay: Cytotoxicity against human COLO205 cells assessed as cell growth at 80 nM by sulforhodamine B assay relative to control; assay type: functional; settings: read-out: Activity
Method in brief: (§2)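 Run at NCI in the DTP 60-cell-line human tumor panel by standard procedure. Compounds were first screened at a single concentration, then tested at five tenfold-spaced concentrations. GI50 is the concentration reducing treated-cell growth to half that of untreated controls; TGI is the concentration completely halting growth.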

OVCAR-5 = assay: Cytotoxicity against human OVCAR5 cells assessed as cell growth at 8 nM by sulforhodamine B assay relative to control; assay type: functional; settings: read-out: Activity
UACC-62 = assay: Cytotoxicity against human UACC62 cells assessed as cell growth at 8 nM by sulforhodamine B assay relative to control; assay type: functional; settings: read-out: Activity
TK-10 = assay: Cytotoxicity against human TK10 cells assessed as cell growth at 800 nM by sulforhodamine B assay relative to control; assay type: functional; settings: read-out: Activity
UO-31 = assay: Cytotoxicity against human UO31 cells assessed as cell growth at 8 nM by sulforhodamine B assay relative to control; assay type: functional; settings: read-out: Activity
SF-539 = assay: Cytotoxicity against human SF539 cells assessed as cell growth at 8 uM by sulforhodamine B assay relative to control; assay type: functional; settings: read-out: Activity
NCI-H460 [6] = assay: Cytotoxicity against human NCI-H460 cells by sulforhodamine B assay; assay type: functional; method in brief: as §1
NCI-H460 [7] = assay: Cytotoxicity against human NCI-H460 cells assessed as cell growth at 8 uM by sulforhodamine B assay relative to control; assay type: functional; settings: read-out: Activity
DU-145 [8] = assay: Cytotoxicity against human DU145 cells assessed as cell growth at 8 uM by sulforhodamine B assay relative to control; assay type: functional; settings: read-out: Activity; method in brief: as §2
Staphylococcus aureus = assay: Antimicrobial activity against methicillin-resistant Staphylococcus aureus ATCC 43300 by CLSI method; assay type: functional, organism-based
HOP-92 = assay: Cytotoxicity against human HOP92 cells assessed as cell growth at 80 uM by sulforhodamine B assay relative to control; assay type: functional; settings: read-out: Activity
NCI-H23 = assay: Cytotoxicity against human NCI-H23 cells assessed as cell growth at 80 nM by sulforhodamine B assay relative to control; assay type: functional; settings: read-out: Activity
Hs-578T [9] = assay: Cytotoxicity against human Hs578T cells assessed as cell growth at 80 nM by sulforhodamine B assay relative to control; assay type: functional; settings: read-out: Activity
NCI-H460 [10] = assay: Cytotoxicity against human NCI-H460 cells assessed as cell growth at 80 uM by sulforhodamine B assay relative to control; assay type: functional; settings: read-out: Activity
NCI/ADR-RES = assay: Cytotoxicity against human NCI/ADR-RES cells assessed as cell growth at 80 nM by sulforhodamine B assay relative to control; assay type: functional; settings: read-out: Activity
M14 [11] = assay: Cytotoxicity against human M14 cells assessed as cell growth at 8 uM by sulforhodamine B assay relative to control; assay type: functional; settings: read-out: Activity
OVCAR-4 [12] = assay: Cytotoxicity against human OVCAR4 cells assessed as cell growth at 80 nM by sulforhodamine B assay relative to control; assay type: functional; settings: read-out: Activity
UACC-257 = assay: Cytotoxicity against human UACC257 cells by sulforhodamine B assay; assay type: functional; method in brief: as §1
HCT-116 = assay: Cytotoxicity against human HCT116 cells assessed as cell growth at 8 nM by sulforhodamine B assay relative to control; assay type: functional; settings: read-out: Activity
OVCAR-8 = assay: Cytotoxicity against human OVCAR8 cells assessed as cell growth at 8 uM by sulforhodamine B assay relative to control; assay type: functional; settings: read-out: Activity
OVCAR-4 [13] = assay: Cytotoxicity against human OVCAR4 cells assessed as cell growth at 8 uM by sulforhodamine B assay relative to control; assay type: functional; settings: read-out: Activity
SF-268 = assay: Cytotoxicity against human SF268 cells by sulforhodamine B assay; assay type: functional
SNB-75 = assay: Cytotoxicity against human SNB75 cells assessed as cell growth at 8 uM by sulforhodamine B assay relative to control; assay type: functional; settings: read-out: Activity
HL-60(TB) = assay: Cytotoxicity against human HL-60(TB) cells assessed as cell growth at 80 uM by sulforhodamine B assay relative to control; assay type: functional; settings: read-out: Activity
Hs-578T [14] = assay: Cytotoxicity against human Hs578T cells assessed as cell growth at 800 nM by sulforhodamine B assay relative to control; assay type: functional; settings: read-out: Activity
SK-MEL-5 = assay: Cytotoxicity against human SK-MEL-5 cells assessed as cell growth at 8 uM by sulforhodamine B assay relative to control; assay type: functional; settings: read-out: Activity
DU-145 [15] = assay: Cytotoxicity against human DU145 cells assessed as cell growth at 800 nM by sulforhodamine B assay relative to control; assay type: functional; settings: read-out: Activity
Malme-3M = assay: Cytotoxicity against human MALME-3M cells assessed as cell growth at 80 nM by sulforhodamine B assay relative to control; assay type: functional; settings: read-out: Activity
LOX IMVI = assay: Cytotoxicity against human LOXIMVI cells assessed as cell growth at 8 nM by sulforhodamine B assay relative to control; assay type: functional; settings: read-out: Activity
T47D [16] = assay: Cytotoxicity against human T47D cells assessed as cell growth at 800 nM by sulforhodamine B assay relative to control; assay type: functional; settings: read-out: Activity
SNB-19 = assay: Cytotoxicity against human SNB19 cells assessed as cell growth at 80 nM by sulforhodamine B assay relative to control; assay type: functional; settings: read-out: Activity
M14 [17] = assay: Cytotoxicity against human M14 cells assessed as cell growth at 80 uM by sulforhodamine B assay relative to control; assay type: functional; settings: read-out: Activity
M14 [18] = assay: Cytotoxicity against human M14 cells by sulforhodamine B assay; assay type: functional; method in brief: as §1

In the case of `C/C=C1\NC(=O)[C@H](Cc2ccccc2)NC(=O)[C@@H](C(C)C)NC(=O)[C@@H]([C@@H](C)CC)NC(=O)[C@H](NC(=O)[C@H](NC(=O)[C@H](CCCNCc2ccc(F)c(C)c2)NC(=O)[C@H]2CCCN2C(=O)[C@H](NC(=O)[C@@H](NC(=O)[C@@H](NC(=O)[C@H](NC(=O)CCCC(C)C)C(C)C)[C@@H](C)O)C(C)C)C(C)C)[C@@H](C)CC)[C@@H](C)OC(=O)[C@H](C(C)C)NC1=O`, the GI50 (RXF 393) is reported as 1350 nM, the LC50 (RXF 393) is reported as 6310 nM and the TGI (RXF 393; read-out: pTGI (converted)) is reported as 2950 nM. For the same molecule, the Activity (COLO 205 [1]) was “inactive”, the GI50 (OVCAR-3 [2]) was 437 nM and the LC50 (OVCAR-3 [2]) was 3470 nM. For the same molecule, the TGI (OVCAR-3 [2]; read-out: pTGI (converted)) was 1480 nM, the growth at 8 µM (T47D [3]) was -61% and the growth at 8 µM (KM12) was -85%. For the same molecule, the growth at 0.8 µM (OVCAR-3 [4]) was 39%, the growth at 0.8 µM (IGROV-1) was 48% and the growth at 0.08 µM (COLO 205 [5]) was 90%. For the same molecule, the growth at 0.008 µM (OVCAR-5) was 107%, the growth at 0.008 µM (UACC-62) was 103% and the growth at 0.8 µM (TK-10) was 101%. For the same molecule, the growth at 0.008 µM (UO-31) was 100%, the growth at 8 µM (SF-539) was -93% and the GI50 (NCI-H460 [6]) was 1510 nM. For the same molecule, the growth at 8 µM (NCI-H460 [7]) was -71%, the growth at 8 µM (DU-145 [8]) was -100% and the Activity (Staphylococcus aureus) was “inactive”. For the same molecule, the growth at 80 µM (HOP-92) was -91%, the growth at 0.08 µM (NCI-H23) was 100% and the growth at 0.08 µM (Hs-578T [9]) was 97%. For the same molecule, the growth at 80 µM (NCI-H460 [10]) was 2%, the growth at 0.08 µM (NCI/ADR-RES) was 88% and the growth at 8 µM (M14 [11]) was -99%. The growth at 0.08 µM (OVCAR-4 [12]) was 104%, the LC50 (UACC-257) was 5130 nM and the GI50 (UACC-257; read-out: GI50) was 1280 nM. It also gave a TGI (UACC-257; read-out: TGI) of 2550 nM, a GI50 (UACC-257; read-out: pGI50 (converted)) of 1290 nM and a TGI (UACC-257; read-out: pTGI (converted)) of 2570 nM. For the same molecule, the growth at 0.008 µM (HCT-116) was 98%, the growth at 8 µM (OVCAR-8) was -14% and the growth at 8 µM (OVCAR-4 [13]) was -65%. For the same molecule, the GI50 (SF-268) was 955 nM, the growth at 8 µM (SNB-75) was -73% and the growth at 80 µM (HL-60(TB)) was -37%. It also gave a growth at 0.8 µM (Hs-578T [14]) of -5%, a growth at 8 µM (SK-MEL-5) of -100% and a growth at 0.8 µM (DU-145 [15]) of -85%. For the same molecule, the growth at 0.08 µM (Malme-3M) was 118%, the growth at 0.008 µM (LOX IMVI) was 96% and the growth at 0.8 µM (T47D [16]) was -50%. The growth at 0.08 µM (SNB-19) was 96%, the growth at 80 µM (M14 [17]) was -49% and the GI50 (M14 [18]) was 1350 nM. For the same molecule, the TGI (M14 [18]; read-out: pTGI (converted)) was 2400 nM.

Reference: ChEMBL document CHEMBL1921722, “In vitro and in vivo evaluation of select kahalalide F analogs with antitumor and antifungal activities” (Bioorg Med Chem, 2011)
